Published values from different studies.
Each line is one published result; the experiments were not run side by side.
Target: Dual specificity mitogen-activated protein kinase kinase 2 (MAP2K2, Homo sapiens, UniProt P36507)

| read-out | mode | technique | concentration | endpoint | result | Compound |
| --- | --- | --- | --- | --- | --- | --- |
| binding | – | competition with immobilised ligand | 1 µM | remaining binding | 59% | COc1ccc2[nH]c3c4[nH]c5ccc(OC)cc5c4c4c(c3c2c1)C(=O)NC4=O |
| binding | – | – | 1 µM | remaining binding | 106% | COc1ccc2oc(-c3ccc4nc(N)oc4c3)c/c(=N\c3ccccc3NC(=O)CCN)c2c1 |
| enzyme activity | inhibitor | – | 1 µM | inhibition | 99% | C=CC(=O)N1CCC([C@@H]2CCNc3c(C(N)=O)c(-c4ccc(Oc5ccccc5)cc4)nn32)CC1 |
| cell-free assay | – | competition with immobilised ligand | 25 µM | remaining binding | 64% | N#Cc1ccc(NC(=O)Nc2ccccc2)cc1 |
| binding | – | competition with immobilised ligand | 0.5 µM | remaining binding | 68% | CCCCC(=O)Nc1ccc(-c2ccc3ncn(CCC)c(=O)c3c2)cn1 |
| binding | – | competition with immobilised ligand | 1 µM | remaining binding | 40% | CN1CCN(C(=O)c2ccc(NC(=O)Nc3ccc(N(C)c4ccnc(Nc5ccc(CS(C)(=O)=O)cc5)n4)cc3)cc2)CC1 |
| enzyme activity | inhibitor | – | 1 µM | activity vs control | 98% | CC(C)S(=O)(=O)c1ccc2nccc(Nc3ccc4sc(C5CCCC5)nc4c3)c2c1 |
| enzyme activity | inhibitor | – | 0.1 µM | inhibition | 24.2% | Cc1cc(O)c(-c2ccc([C@@H](C)CN(C)C)cc2)c2c1[nH]c(=O)c1sccc12 |
| enzyme activity | inhibitor | – | 0.2 µM | inhibition | 20.9% | C#Cc1cc(-c2cc(Nc3nc(N[C@@H](C)c4ccc(F)cn4)ncc3Cl)n[nH]2)ccc1C=O |
| enzyme activity | inhibitor | – | 1 µM | inhibition | 20% | CO[C@@H]1[C@H](N(C)C(=O)c2ccccc2)C[C@H]2O[C@]1(C)n1c3ccccc3c3c4c(c5c6ccccc6n2c5c31)C(=O)NC4 |
